Assay outcomes as filed in PubChem BioAssay.
This is a sample that favours compounds with a hit; in the whole collection about 4.3% have one here.
CAL PDZ FP-1 – blocks peptide binding to the human CAL PDZ domain. inhibition, % at 24.9 µM. Q9HD26. AID 602252. 300,000 tested, 0.92% active. purified CAL PDZ, TMR-peptide fluorescence polarization, 1 h;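 active = mean inhibition of at least 30% with at least half of replicates also reaching 30%; inconclusive = no clear call, values can overlap the other calls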
CAL PDZ FP-2 – human CAL PDZ-peptide interaction inhibition; purified CAL PDZ, TMR-peptide fluorescence polarization, 1 h; inhibition, % at 20 µM; 330,000 tested, 0.02% active;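 active = highest replicate inhibition of at least 40%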
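Assay system – tagged CAL PDZ protein CerCALP, purified · Timing – 1 h at RT · Compound – single point, 20 µM · Measured by – fluorescence polarization from S- and P-plane intensities, G-factor corrected · Evaluation – inhibition from polarization loss · Probe or stimulus – TMR reporter peptide T*-PRC34 · Buffer or medium – pH 7.4 phosphate-saline buffer, reducing agent, detergent, IgG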
DYRK1A inh – Dyrk1A (rat) kinase inhibition. ADP-Glo luminescence, NFATc1 peptide. inhibition, % at 12.5 µM. 310,000 tested, 0.43% active. AID 504441; in the data active = inhibition above about 50%
ALR H2O2 inh – inhibitors of human sulfhydryl oxidase ALR; 290,000 tested, 3.8% active; purified ALR, DTT oxidation, H2O2 HRP-luminol luminescence; inhibition, % (test concentration not listed);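 active = mean replicate inhibition above about 79%, with every replicate also reaching it, limit read from the data; inconclusive = only one of the two criteria met; inactive = mean below limit and not every replicate reaching it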
Target sequence (P55789 whole entry, looked up): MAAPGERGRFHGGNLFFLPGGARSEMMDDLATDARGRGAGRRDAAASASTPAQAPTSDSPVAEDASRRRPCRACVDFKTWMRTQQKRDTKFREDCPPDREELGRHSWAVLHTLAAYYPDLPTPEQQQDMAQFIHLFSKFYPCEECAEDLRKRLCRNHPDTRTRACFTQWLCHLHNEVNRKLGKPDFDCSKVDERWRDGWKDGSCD
Rtt109 HAT inh – inhibitors of Candida albicans Rtt109/Vps75 histone acetyltransferase. inhibition, % at 34.9 µM. AID 540336. 330,000 tested, 0.16% active. purified Rtt109/Vps75, ThioGlo CoA-SH fluorescence, 4 h. Q5AAJ8;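 active = inhibition of at least 50% in every replicate; inconclusive = best replicate reaches 50% inhibition but some replicates fall short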
Target sequence (Q5AAJ8 whole entry, looked up): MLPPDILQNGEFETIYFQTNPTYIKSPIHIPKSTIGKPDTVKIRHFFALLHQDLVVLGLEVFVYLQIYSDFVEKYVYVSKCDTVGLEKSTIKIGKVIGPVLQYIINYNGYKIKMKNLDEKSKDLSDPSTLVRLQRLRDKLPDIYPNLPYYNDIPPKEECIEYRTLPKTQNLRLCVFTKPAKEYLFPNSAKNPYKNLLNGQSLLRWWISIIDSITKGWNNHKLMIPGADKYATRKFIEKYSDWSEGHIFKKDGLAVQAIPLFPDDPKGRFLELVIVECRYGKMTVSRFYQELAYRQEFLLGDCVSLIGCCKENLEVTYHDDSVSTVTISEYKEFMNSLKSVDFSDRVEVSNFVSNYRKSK
Hits are given with their value; . = inactive; ? = inconclusive; / = no result shown; + = active, no number.

SMILES | CAL PDZ FP-1 | CAL PDZ FP-2 | DYRK1A inh | ALR H2O2 inh | Rtt109 HAT inh
CCc1ccccc1NC(=O)CN(C)S(=O)(=O)c1ccc(-c2ccc(=O)[nH]n2)s1 | . | . | . | . | .
CCCc1c(C(=O)NNc2ccccc2OC)cnn1-c1ccccc1 | . | . | . | 88 | .
CN(C)c1ccc(NC(=O)c2ccc(N3CCOCC3)nc2)cc1 | . | . | . | 100 | .
COc1cccc(N2CC(NC(=O)C(=O)c3c[nH]c4ccccc34)CC2=O)c1 (stereo not drawn) | . | . | . | / | .
CNc1nnc(-c2cccc(N(C)C)c2)s1 | . | / | . | 99.0 | .
CS(=O)(=O)N1CCC(C(=O)N2CCN(c3ccc(F)cc3)CC2)CC1 | . | . | / | . | .
O=C(CN1C2=NCCN2c2ccccc21)c1ccc(Br)s1 | . | . | . | . | .
COc1ccc(Cl)cc1NC(=O)C(C)OC(=O)Cn1cc(C(F)(F)F)ccc1=O (stereo not drawn) | . | . | / | . | .
COc1ccc(-n2c(CNC(=O)c3cc(OC)c(OC)c(OC)c3)n[nH]c2=S)cc1 | . | / | . | 93 | .
O=C1CC(=O)N(Cc2ccco2)C(=S)N1 | . | . | . | . | 75.6
COc1ccc(N2CCN(S(=O)(=O)CCNC(=O)COc3ccccc3OC)CC2)cc1 | . | . | . | 93 | .
O=C1CN2NC(=S)N(c3ccc(Cl)cc3)C2=CN1c1ccc(Cl)cc1 | . | . | . | . | .
Cc1ccc(-n2ncc3c(SCc4cccnc4)ncnc32)c(C)c1 | . | . | / | / | .
Cc1ccc(-c2nc(CS(=O)CC(=O)NCCN3CCCCC3C)c(C)o2)cc1 (stereo not drawn) | . | . | . | 98 | .
COc1cccc(C2CC(c3ccccc3Cl)Nc3ncnn32)c1 (stereo not drawn) | . | . | . | / | .
Cc1ccc(SCC(=O)Nc2ccc(S(=O)(=O)Nc3nccs3)cc2)cc1 | . | . | . | . | .
CCn1c(CSc2nc3ccccc3[nH]2)n[nH]c1=S | . | . | . | 96 | .
Cc1ccc(/C=C/C(=O)c2c(C)nc3ccccn23)cc1 | . | . | . | 97.7 | .
COc1cc(/C=C/C(=O)c2ccc(F)cc2)cc(OC)c1OC | . | . | / | 97 | .
CCOC(=O)c1cc(-c2ccccc2)sc1N | . | . | . | 99 | .
Oc1ccccc1/C=N/n1c(-c2ccccc2)n[nH]c1=S | . | . | . | 98 | .
O=C1NN(c2ccccc2)C(=O)/C1=C/c1ccc(-c2ccc(Cl)c(C(=O)O)c2)o1 | . | . | . | / | .
CCCCc1ccc(S(=O)(=O)Nc2nnc(C)s2)cc1 | 52 | . | . | . | .
Cc1nc(CC(C)C)cc(C(=O)N2CCCC(CNS(=O)(=O)c3cccs3)C2)n1 (stereo not drawn) | . | . | . | . | 60
O=C(CSc1ncnc2ccccc12)NCCc1ccccc1 | 45 | . | . | . | .
SMILES | CAL PDZ FP-1 | CAL PDZ FP-2 | DYRK1A inh | ALR H2O2 inh | Rtt109 HAT inh
Cc1cc2nc3c(=O)n(C4CCCCC4)c(=O)[nH]c3nc2cc1N | . | . | . | / | .
CNc1nc(NN)nc(Nc2ccccc2)n1 | 58 | . | . | . | .
COc1ccc(/C=C/C(=O)c2ccc(OC)cc2OC)cc1 | . | . | . | 94 | .
Cc1cccc(N2CCN(C(=O)Cn3nc(C)n4cccc4c3=O)CC2C)c1 (stereo not drawn) | / | . | . | 91.2 | .
CN(C(=O)COC(=O)C1CCN(S(=O)(=O)c2cccs2)CC1)c1ccccc1 | / | . | . | . | .
CCc1cc(C(=O)c2ccc(OC)cc2)c(N)s1 | / | . | . | 98.9 | .
CCN1/C(=C/c2ccc3cc(C)cc(C)c3[n+]2CC)Sc2cc(C)ccc21 | . | . | . | / | 82
Cn1c(=O)oc2cc(S(=O)(=O)N3CCC(C(=O)NCc4ccccc4Cl)CC3)ccc21 | 50 | . | . | . | .
S=c1[nH]nc(-c2ccccn2)n1/N=C/c1cccc2ccccc12 | . | . | . | 96 | .
N=C1/C(=C\c2ccc(SCc3ccco3)o2)C(=O)N=C2SC=NN12 | . | . | . | . | .
Cc1occc1C(=O)N/N=C/c1ccc2c(c1)OCO2 | . | . | . | . | .
COC(=O)c1c(C)oc2ccc(N(C(C)=O)S(=O)(=O)c3ccccc3)cc12 | . | . | . | . | .
COc1cc(C(=O)Nc2ccc(O)cc2C(=O)O)ccc1OC(C)=O | / | . | . | 87 | .
CC1CCCCN1S(=O)(=O)c1ccc(C(=O)Nc2nnc(-c3ccncc3)o2)cc1 (stereo not drawn) | . | . | . | 81 | /
COc1cc(NC(=O)Cn2nc(C(F)(F)F)c(Br)c2C)cc([N+](=O)[O-])c1 | . | . | . | . | .
Oc1ccc(/C=N/N2CCN(c3ccccn3)CC2)cc1 | . | . | . | / | .
COc1cccc(N2CCN(CC(=O)N3CCN(S(=O)(=O)c4ccc(Cl)cc4)CC3)CC2)c1 | . | . | . | / | .
CCOC(=O)N1CCN(S(=O)(=O)c2ccc(C(=O)NNc3nc4ccc(Cl)cc4s3)cc2)CC1 | . | . | . | 98 | .
COc1ccc(S(=O)(=O)Cc2ccc(C(=O)N3CCN(c4ccc(Cl)cc4)CC3)o2)cc1 | / | . | . | 85.5 | .
CCOc1ccc(OCCNC(=O)c2oc3ccccc3c2COC)cc1 | . | . | / | . | .
Cc1cc(Nc2n[nH]c(N)c2C#N)ccc1F | . | . | . | 95 | .
Cn1cc(C(=O)N2CCCC(Nc3ccc(F)cc3)C2)c2ccccc21 (stereo not drawn) | . | . | . | 88 | .
O/N=C(/c1ccc(F)cc1)C1CC1c1c(F)cccc1Cl (stereo not drawn) | . | . | . | . | .
O=C1C2C3CCC(C3)C2C(=O)N1c1ccc2ccccc2c1 (stereo not drawn) | 61.8 | . | . | . | .
CN(c1ccc(O)cc1)c1nc(-c2cccs2)cs1 | . | . | / | 97.5 | .
SMILES | CAL PDZ FP-1 | CAL PDZ FP-2 | DYRK1A inh | ALR H2O2 inh | Rtt109 HAT inh
Cc1cccc(NC(=O)CSc2c3c(nc4ccccc24)CCC3)n1 | . | . | . | 99 | /
N#CC1=C(N)N(c2ncn[nH]2)C2=C(C(=O)CCC2)C1c1ccc(F)cc1 (stereo not drawn) | . | . | . | . | .
COc1ccccc1N1CCN(C(=O)c2ccc(Br)o2)CC1 | . | . | . | / | .
Cc1ccc(/C=C/c2ccc(N(C)C)cc2)[n+](C)c1 | . | . | . | 99 | .
COc1cc(C(=O)NC2CCCc3ccccc32)ccc1OCC(=O)Nc1ccc(F)cc1 (stereo not drawn) | . | . | . | . | .
Cc1ccc(CN2CC(C(=O)N3CCN(S(=O)(=O)c4c(F)cccc4F)CC3)CC2=O)cc1 (stereo not drawn) | . | . | . | . | .
O=C(Cn1cnc2ccccc2c1=O)NCCC(=O)N1CCN(c2ccccc2)CC1 | . | . | . | 95.8 | .
COc1cccc2c1C(=O)C=C(C)C2=O | / | . | . | . | .
Nc1cc(N)nc(SCC(=O)c2ccccc2)n1 | . | . | . | 99 | .
O=C(CSc1nc(O)cc(=O)n1-c1ccccc1)c1ccc(Br)cc1 | . | . | / | 98.3 | .
Cc1nc(SCC(=O)NCc2ccco2)c2c3c(sc2n1)CCCC3 | . | . | . | 97 | .
CCOc1ccc(/C=C2\SC(=S)NC2=O)cc1OC | . | . | . | . | .
Cc1[nH]n(C(N)=S)c(=O)c1N=Nc1cc(-c2ccc(Br)cc2)[nH]n1 | . | . | . | 98.5 | .
Cc1ccc(S(=O)(=O)/N=C2/NC(=O)/C(=C\c3ccco3)S2)cc1 | . | . | . | . | .
